Consider 15 molecules from PubChem BioAssay.

Active and inactive are the calls of the source. Unless noted, no stated cut-off is given here; in the data, active means inhibition above about 30%; inactive means the rest.

Assay [1] can be described thus: Her2 expression decrease, cell viability multiplex – SKBR3 breast tumor cells, AlphaScreen, ATP viability, primary screen (AID 461;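 active means Her2 level under about 52% in both replicate screens, with viability over 70% of control, limit read from the data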;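 on Her2 level: lower value means less Her2 protein in the cells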;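 on viability: percent of carrier control wells set as 100% viability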). The following applies: SKBR3 Her2 protein level, 18-24 h, measured here: SKBR3 viability, ATP luminescence, at 10 µM. (Alpha assays give light when donor and acceptor beads are brought close together.)
Assay [2] addresses Receptor tyrosine-protein kinase erbB-2 (Homo sapiens) (UniProt P04626). The assay is described as above. The following applies: 18-24 h, at 10 µM, stronger effect = lower value.
Assay [3] can be described thus: reduced viability of SK-BR-3 breast cancer cells – cell-based, 24 h, human, pilot screen (AID 572;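 active means viability at or below 10% of carrier control in both of two separate runs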;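 further: compound exposure lasted between 18 and 24 h rather than exactly 24 h; 100% = carrier-treated control wells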). The following applies: SK-BR-3 viability, CellTiter-Glo luminescence, at 10 µM, stronger effect = lower value.
Assay [4] can be described thus: HUVEC growth inhibition – cell-based, human, primary screen (AID 575;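 active means viability at or below 30% in both replicate assays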;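 further: 100% = median of untreated cell wells with 0.1% DMSO on each plate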). Conditions: HUVEC proliferation, CellTiter-Glo luminescence, 72 h; at 10 µM; stronger effect = lower value. A digest of the protocol:
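Material: primary human umbilical vein endothelial cells / Schedule: 72 h exposure, 37 °C, 5% CO2, 30 min RT equilibration / Signal: ATP-based CellTiter-Glo luminescent read / Read-out basis: percent of median DMSO-control luminescence / Control set: 32 DMSO-only cell-control wells (high), 32 MePR drug-control wells (low) per plate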
A general note: In ATP-based viability assays light output follows the ATP content of the culture.

Assay [5] in a line: H69AR cell proliferation blockers – human, duplicate replicates, primary screen (AID 580;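 active means viability at or under a set limit in both replicates, limit being median viability minus 3 SD, cut at about 48% in these data, passing the limit was not always enough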;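 further: 100% = mean luminescence of untreated wells and 0% = no signal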). Conditions: H69AR lung tumor cells viability, ATP luminescence, 72 h; at 10 µM; stronger effect = lower value.
The nature of assay [6]: MRP1 drug-resistance reversers in H69AR cells – cell-based, doxorubicin co-treatment, pilot screen (AID 601;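 active means viability loss from added drug above about 55%, and viability with drug at most 40%, in both replicates, limit read from the data, passing the limit was not always enough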). The following applies: CellTiter-Glo, 72 h, at 10 µM; for differential viability (reversal): stronger effect = higher value.
Assay [7] in a line: yeast transport mutant growth inhibition pilot in 384-well plates, post-Golgi transport modulator project (AID 636; in the data active means inhibition above about 31%). The following applies: absorbance 615 nm, about 18 h, stronger effect = higher value.
Assay [8] in a line: growth suppression of yeast trafficking mutant, preliminary HTS, modulators of trafficking downstream of Golgi apparatus project, 1536-format plate, OD 615 nm (AID 637). Conditions: yeast transport mutant growth, absorbance 615 nm, 18 h; stronger effect = higher value.
[9] abbreviates: H69AR cells + 2 uM doxorubicin, measured here: viability with 2 uM doxorubicin, stronger effect = lower value.
[10] abbreviates: H69AR cells, compound alone cytotoxicity.

Usually viability stands for a read-out of living cells in per cent, often relative to untreated cells. In general, inhibition refers to the relative decrease from the control value, in per cent.

Sequence of Receptor tyrosine-protein kinase erbB-2 (Homo sapiens) (P04626 whole entry, looked up): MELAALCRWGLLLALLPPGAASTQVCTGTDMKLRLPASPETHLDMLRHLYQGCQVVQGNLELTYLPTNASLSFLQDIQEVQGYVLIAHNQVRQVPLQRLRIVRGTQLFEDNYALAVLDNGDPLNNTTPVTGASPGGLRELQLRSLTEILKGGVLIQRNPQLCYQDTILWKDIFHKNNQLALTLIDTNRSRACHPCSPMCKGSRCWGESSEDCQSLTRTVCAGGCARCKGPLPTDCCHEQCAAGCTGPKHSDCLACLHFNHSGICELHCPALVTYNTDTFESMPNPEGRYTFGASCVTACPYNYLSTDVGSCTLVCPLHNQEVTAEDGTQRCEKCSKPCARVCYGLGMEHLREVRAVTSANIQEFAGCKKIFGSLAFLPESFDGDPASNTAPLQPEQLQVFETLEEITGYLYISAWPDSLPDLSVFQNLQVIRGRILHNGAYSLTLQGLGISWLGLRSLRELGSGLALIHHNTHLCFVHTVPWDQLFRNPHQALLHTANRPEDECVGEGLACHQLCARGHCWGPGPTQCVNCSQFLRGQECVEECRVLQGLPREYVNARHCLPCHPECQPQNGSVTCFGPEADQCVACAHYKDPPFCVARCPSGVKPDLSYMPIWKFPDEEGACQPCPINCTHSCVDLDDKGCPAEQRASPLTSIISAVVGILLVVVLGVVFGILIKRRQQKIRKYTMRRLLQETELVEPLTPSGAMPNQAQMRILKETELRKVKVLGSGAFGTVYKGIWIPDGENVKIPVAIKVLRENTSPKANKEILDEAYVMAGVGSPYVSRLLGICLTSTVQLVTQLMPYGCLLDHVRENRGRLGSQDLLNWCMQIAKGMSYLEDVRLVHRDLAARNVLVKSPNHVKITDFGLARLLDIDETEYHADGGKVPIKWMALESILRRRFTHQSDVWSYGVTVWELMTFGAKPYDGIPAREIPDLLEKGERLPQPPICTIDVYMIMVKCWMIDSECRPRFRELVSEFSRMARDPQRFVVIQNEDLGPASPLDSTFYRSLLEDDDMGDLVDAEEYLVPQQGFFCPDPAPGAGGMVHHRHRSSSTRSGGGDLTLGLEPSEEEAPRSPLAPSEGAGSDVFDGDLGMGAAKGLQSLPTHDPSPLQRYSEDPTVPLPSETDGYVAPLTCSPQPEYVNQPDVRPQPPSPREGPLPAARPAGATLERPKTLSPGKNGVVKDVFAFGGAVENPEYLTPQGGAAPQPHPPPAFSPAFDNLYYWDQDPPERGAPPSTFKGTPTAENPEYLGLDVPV

Regarding `CCOC(=O)c1ccc(NC(=O)CSc2nnc(COc3ccccc3)n2C)cc1`, the viability in assay [1] is 110%; in assay [3] it was 110% (inactive); in assay [4], 85.3% (inactive); in assay [5], 107% (inactive); in assay [6] (setting [9]) it was 98.1%; in assay [6] (setting [10]) it was 107%. For the same molecule, the Her2 level in assay [2] was 113% (inactive). In addition, the differential viability (reversal) in assay [6] (H69AR cells + 2 uM doxorubicin) was 8.77% (inactive). Moreover, the inhibition in assay [7] is -1.3% (inactive); in assay [8], -9.67% (inactive).

Consider `CCN(CC)c1ccc2c(C)c(-c3ccc(N)cc3)c(=O)oc2c1`, for which the viability in assay [1] was 96.5%; in assay [3] it was 96.5% (inactive); in assay [4], 60.4% (inactive); in assay [5], 61.8% (inactive); in assay [6] (setting [9]), 71.6%; in assay [6] (setting [10]) it was 61.8%. Moreover, the Her2 level in assay [2] was 84.5% (inactive). Moreover, the differential viability (reversal) in assay [6] (H69AR cells + 2 uM doxorubicin) is -9.77% (inactive). For the same molecule, the results for the inhibition in assay [7] and in assay [8] were -7.33% (inactive) and 12.3% (inactive), respectively.

In the case of `COc1cc(C2C(C#N)=C(C)NC3=C2C(=O)CC(C)(C)C3)ccc1O` (stereo not given), the viability in assay [1] was 100%; in assay [3], 100% (inactive); in assay [4], 94.7% (inactive); in assay [5], 101% (inactive); in assay [6] (setting [9]) it was 97.1%; in assay [6] (setting [10]), 101%. For the same molecule, in assay [2], the Her2 level was 84% (inactive). Besides, the differential viability (reversal) in assay [6] (H69AR cells + 2 uM doxorubicin) was 3.54% (inactive). Also, the inhibition in assay [7] is -6.13% (inactive); in assay [8], -7.46% (inactive).

On to `CCOC(=O)c1[nH]c(C)c(C(=O)Nc2ccccc2C)c1C`, for which the viability is 79.5% in assay [1]; 79.5% (inactive) in assay [3]; 60.8% (inactive) in assay [4]; 19.3% (active) in assay [5]; 65.9% in assay [6] (setting [9]); 19.3% in assay [6] (setting [10]). Moreover, in assay [2], the Her2 level is 85% (inactive). The differential viability (reversal) in assay [6] (H69AR cells + 2 uM doxorubicin) is -46.6% (inactive). The inhibition in assay [7] is -0.9% (inactive); in assay [8], 3.67% (inactive).

In the case of `Cc1cc(=O)oc(C)c1C(=O)O`, the viability in assay [1] was 102%; in assay [3], 102% (inactive); in assay [4], 97.1% (inactive); in assay [5], 92% (inactive); in assay [6] (setting [9]), 84.7%; in assay [6] (setting [10]), 92%. In addition, the Her2 level in assay [2] is 118% (inactive). For the same molecule, in assay [6] (H69AR cells + 2 uM doxorubicin), the differential viability (reversal) is 7.3% (inactive). Also, the results for the inhibition in assay [7] and in assay [8] were -6.1% (inactive) and 9.34% (inactive), respectively.

For the molecule `COc1ccc(CCNC(=O)c2cc(C(C)C)on2)cc1OC`, the viability in assay [1] was 95.5%; in assay [3] it was 95.5% (inactive); in assay [4] it was 96.6% (inactive); in assay [5] it was 93.2% (inactive); in assay [6] (setting [9]) it was 83.6%; in assay [6] (setting [10]), 93.2%. The Her2 level in assay [2] is 101% (inactive). In assay [6] (H69AR cells + 2 uM doxorubicin), the differential viability (reversal) is 9.6% (inactive). Moreover, the inhibition was 0.51% (inactive) in assay [7] and -0.67% (inactive) in assay [8].

With `O=C1NC(=O)C2(CCC(C(=O)O)C2)N1` (stereo not given), the viability in assay [1] is 93.5%; in assay [3], 93.5% (inactive); in assay [4], 96.4% (inactive); in assay [5], 94.2% (inactive); in assay [6] (setting [9]), 94.5%; in assay [6] (setting [10]), 94.2%. Further, in assay [2], the Her2 level is 84% (inactive). In assay [6] (H69AR cells + 2 uM doxorubicin), the differential viability (reversal) was -0.33% (inactive). Also, the inhibition in assay [7] was -5.73% (inactive); in assay [8], 2.46% (inactive).

As to `O=C(C1=C(O)C(=O)N(Cc2ccccc2)C1c1ccncc1)c1ccco1` (stereo not given), the viability in assay [1] is 97.5%; in assay [3], 97.5% (inactive); in assay [4], 109% (inactive); in assay [5] it was 104% (inactive); in assay [6] (setting [9]), 101%; in assay [6] (setting [10]), 104%. In addition, the Her2 level in assay [2] is 111% (inactive). For the same molecule, the differential viability (reversal) in assay [6] (H69AR cells + 2 uM doxorubicin) is 3.21% (inactive). Further, the inhibition in assay [7] was -0.26% (inactive); in assay [8], -5.33% (inactive).

For the molecule `c1ccc(CSCc2cn3ccsc3n2)cc1`, the viability is 93.5% in assay [1]; 93.5% (inactive) in assay [3]; 104% (inactive) in assay [4]; 99.1% (inactive) in assay [5]; 84.6% in assay [6] (setting [9]); 99.1% in assay [6] (setting [10]). Besides, the Her2 level in assay [2] was 95.5% (inactive). Also, in assay [6] (H69AR cells + 2 uM doxorubicin), the differential viability (reversal) was 14.5% (inactive). For the same molecule, the inhibition is -0.27% (inactive) in assay [7] and -3.49% (inactive) in assay [8].

Turning to `COc1ccccc1C(=O)Nc1ccc(N2CCN(Cc3ccccc3)CC2)cc1`, the viability in assay [1] was 81.5%; in assay [3], 81.5% (inactive); in assay [4], 66.8% (inactive); in assay [5], 89.6% (inactive); in assay [6] (setting [9]), 87.5%; in assay [6] (setting [10]), 89.6%. For the same molecule, in assay [2], the Her2 level is 75.5% (inactive). For the same molecule, the differential viability (reversal) in assay [6] (H69AR cells + 2 uM doxorubicin) is 2.1% (inactive). In addition, the values for the inhibition in assay [7] and in assay [8] were -5.2% (inactive) and 1.97% (inactive), respectively.

On to `CCOC(=O)c1cccc(NC(=O)CSc2nc3cccnc3n2C)c1`, for which the viability in assay [1] was 86.5%; in assay [3], 86.5% (inactive); in assay [4], 71.4% (inactive); in assay [5], 93.2% (inactive); in assay [6] (setting [9]), 94.7%; in assay [6] (setting [10]), 93.2%. In assay [2], the Her2 level is 94.5% (inactive). Also, the differential viability (reversal) in assay [6] (H69AR cells + 2 uM doxorubicin) was -1.5% (inactive). Also, the figures for the inhibition in assay [7] and in assay [8] were -5.14% (inactive) and 1.8% (inactive), respectively.

With `COc1ccc(C)cc1S(=O)(=O)N(C)CC(=O)Nc1ccc2c(c1)OCO2`, the viability in assay [1] is 129%; in assay [3], 129% (inactive); in assay [4], 92.7% (inactive); in assay [5] it was 89.2% (inactive); in assay [6] (setting [9]) it was 88.1%; in assay [6] (setting [10]), 89.2%. Also, the Her2 level in assay [2] was 98% (inactive). In addition, the differential viability (reversal) in assay [6] (H69AR cells + 2 uM doxorubicin) is 1.07% (inactive). For the same molecule, the values for the inhibition in assay [7] and in assay [8] were -4.67% (inactive) and -4.92% (inactive), respectively.

With `COc1ccc(C(C(C(=O)c2cccs2)N2CCOCC2)N2CCOCC2)cc1OC` (stereo not given), the viability in assay [1] is 102%; in assay [3] it was 102% (inactive); in assay [4] it was 84.3% (inactive); in assay [5], 102% (inactive); in assay [6] (setting [9]), 96.6%; in assay [6] (setting [10]) it was 102%. Further, the Her2 level in assay [2] is 112% (inactive). Also, in assay [6] (H69AR cells + 2 uM doxorubicin), the differential viability (reversal) is 4.94% (inactive). The inhibition in assay [7] is -1.97% (inactive); in assay [8], 0% (inactive).

In the case of `COc1ccccc1OCc1ccc(C(=O)Nc2ccncc2)o1`, the viability in assay [1] is 79.5%; in assay [3], 79.5% (inactive); in assay [4], 84.9% (inactive); in assay [5], 89.4% (inactive); in assay [6] (setting [9]), 89.4%; in assay [6] (setting [10]), 89.4%. In assay [2], the Her2 level was 92% (inactive). In assay [6] (H69AR cells + 2 uM doxorubicin), the differential viability (reversal) is -0.005% (inactive). Further, the inhibition was -3.07% (inactive) in assay [7] and 6.61% (inactive) in assay [8].

Consider `COCCn1c(CN(Cc2ccccc2)Cc2ccccc2)nc2c1c(=O)n(C)c(=O)n2C`, for which the viability was 81% in assay [1]; 81% (inactive) in assay [3]; 81.2% (inactive) in assay [4]; 81.2% (inactive) in assay [5]; 93% in assay [6] (setting [9]); 81.2% in assay [6] (setting [10]). Moreover, the Her2 level in assay [2] was 96% (inactive). Moreover, in assay [6] (H69AR cells + 2 uM doxorubicin), the differential viability (reversal) was -11.8% (inactive). Also, the inhibition was -1.87% (inactive) in assay [7] and 1.5% (inactive) in assay [8].
